Here are results for 14 compounds from PubChem BioAssay.

The structures appear in SMILES notation. Activity calls are given as the source filed them.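 The calls were made as follows, unless noted: active = viability loss from added drug above about 55%, and viability with drug at most 40%, in both replicates (limit read from the data, passing the limit was not always enough); inconclusive = both conditions met in only one replicate; inactive = neither replicate meets both conditions.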

Experiment [1] deals with Pantothenate synthetase (Mycobacterium tuberculosis (strain ATCC 25618 / H37Rv)) (UniProt P9WIL5). The experiment in a line: Recombinant Mtb pantothenate synthetase (PanC) inhibitors, coupled enzyme, confirmatory (AID 375; call rule not given here;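 also: 0% = full reaction with vehicle and 100% = no enzyme background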). Particulars: coupled enzyme assay; at 10 µM, stronger effect = higher value.
Pantothenate synthetase (Mycobacterium tuberculosis (strain ATCC 25618 / H37Rv)), sequence (P9WIL5 whole entry, looked up): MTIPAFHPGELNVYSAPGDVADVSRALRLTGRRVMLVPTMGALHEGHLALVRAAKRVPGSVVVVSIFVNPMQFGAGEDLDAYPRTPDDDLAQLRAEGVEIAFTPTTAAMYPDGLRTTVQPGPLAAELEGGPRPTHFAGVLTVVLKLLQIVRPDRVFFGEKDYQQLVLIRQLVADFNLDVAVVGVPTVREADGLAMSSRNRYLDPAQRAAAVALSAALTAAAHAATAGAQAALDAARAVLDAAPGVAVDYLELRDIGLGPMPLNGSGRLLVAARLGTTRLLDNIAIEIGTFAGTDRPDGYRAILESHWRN
Experiment [2] is described as follows: reducers of endogenous Her2 protein level, primary screen, SKBR3 breast tumor cells, AlphaScreen, ATP viability (AID 461;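 active = Her2 level under about 52% in both replicate screens, with viability over 70% of control, limit read from the data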;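 as to Her2 level: lower value means less Her2 protein in the cells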;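 as to viability: percent of carrier control wells set as 100% viability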). Particulars: 18-24 h, measured here: SKBR3 viability, ATP luminescence, at 10 µM. On the technique in general: In Alpha technology, singlet oxygen from a donor bead excites a nearby acceptor bead.
Experiment [3] deals with Receptor tyrosine-protein kinase erbB-2 (Homo sapiens) (UniProt P04626). The description is as above. Particulars: 18-24 h, at 10 µM, stronger effect = lower value.
Receptor tyrosine-protein kinase erbB-2 (Homo sapiens), sequence (P04626 whole entry, looked up): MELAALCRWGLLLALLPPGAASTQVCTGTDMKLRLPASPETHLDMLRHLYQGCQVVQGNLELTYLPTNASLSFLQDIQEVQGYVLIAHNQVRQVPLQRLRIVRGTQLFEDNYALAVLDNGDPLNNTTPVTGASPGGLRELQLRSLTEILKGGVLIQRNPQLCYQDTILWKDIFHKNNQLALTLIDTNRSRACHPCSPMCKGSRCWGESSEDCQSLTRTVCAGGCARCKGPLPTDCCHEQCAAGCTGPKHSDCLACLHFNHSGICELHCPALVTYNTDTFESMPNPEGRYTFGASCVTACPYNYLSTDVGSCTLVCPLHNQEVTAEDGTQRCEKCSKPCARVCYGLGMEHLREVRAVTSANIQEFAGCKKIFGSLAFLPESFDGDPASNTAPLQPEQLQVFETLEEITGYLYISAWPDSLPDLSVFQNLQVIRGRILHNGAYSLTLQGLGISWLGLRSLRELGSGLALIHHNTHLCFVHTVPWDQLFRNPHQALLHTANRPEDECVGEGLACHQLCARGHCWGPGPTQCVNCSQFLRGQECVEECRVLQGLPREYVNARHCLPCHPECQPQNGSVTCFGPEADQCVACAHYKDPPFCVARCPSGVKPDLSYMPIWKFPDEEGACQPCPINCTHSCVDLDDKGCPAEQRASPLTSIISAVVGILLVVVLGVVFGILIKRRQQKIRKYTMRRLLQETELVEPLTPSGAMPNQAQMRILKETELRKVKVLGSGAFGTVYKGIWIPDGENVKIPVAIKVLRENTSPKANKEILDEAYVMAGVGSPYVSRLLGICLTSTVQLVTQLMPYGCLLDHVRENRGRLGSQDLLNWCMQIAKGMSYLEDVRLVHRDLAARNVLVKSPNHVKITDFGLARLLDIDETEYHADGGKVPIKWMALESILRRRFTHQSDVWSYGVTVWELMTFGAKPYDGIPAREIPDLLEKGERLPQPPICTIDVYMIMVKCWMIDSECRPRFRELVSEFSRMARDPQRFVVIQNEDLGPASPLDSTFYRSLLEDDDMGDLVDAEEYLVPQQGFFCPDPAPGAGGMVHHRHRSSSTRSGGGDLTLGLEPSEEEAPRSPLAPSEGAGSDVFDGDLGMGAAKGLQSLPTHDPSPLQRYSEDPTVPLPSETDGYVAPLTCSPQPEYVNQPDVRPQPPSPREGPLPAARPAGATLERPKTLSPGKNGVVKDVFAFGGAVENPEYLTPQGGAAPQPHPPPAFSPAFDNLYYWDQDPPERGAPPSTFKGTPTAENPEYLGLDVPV
Experiment [4] in a line: SK-BR-3 cell growth inhibitors, pilot screen, 24 h, human (AID 572;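 active = viability at or below 10% of carrier control in both of two separate runs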;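 also: compound exposure lasted between 18 and 24 h rather than exactly 24 h; 100% = carrier-treated control wells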). Particulars: SK-BR-3 viability, CellTiter-Glo luminescence, at 10 µM, stronger effect = lower value. (Cellular ATP, detected with luciferase, serves as a proxy for viable cell number.)
Experiment [5] in a line: HUVEC growth inhibition – cell-based, human, primary screen (AID 575;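 active = viability at or below 30% in both replicate assays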;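 also: 100% = median of untreated cell wells with 0.1% DMSO on each plate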). Particulars: HUVEC proliferation, CellTiter-Glo luminescence, 72 h; at 10 µM; stronger effect = lower value. The method in brief: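 Timing: 72 h treatment at 37 °C; material: HUVEC primary cells; technique: CellTiter-Glo luminescence measuring cellular ATP; controls: vehicle and MePR control wells; measure: percent of median DMSO-control luminescence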

Experiment [6] can be described thus: growth inhibitors of H69AR lung tumor, primary screen, human, duplicate replicates (AID 580;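 active = viability at or under a set limit in both replicates, limit being median viability minus 3 SD, cut at about 48% in these data, passing the limit was not always enough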;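 also: 100% = mean luminescence of untreated wells and 0% = no signal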). Particulars: H69AR lung tumor cells viability, ATP luminescence, 72 h; at 10 µM; stronger effect = lower value.
Experiment [7] is described as follows: reversal of MRP1-mediated doxorubicin resistance, pilot screen, H69AR cells, doxorubicin co-treatment (AID 601). Particulars: CellTiter-Glo, 72 h, at 10 µM; for differential viability (reversal): stronger effect = higher value.
Experiment [8] can be described thus: 384-well plate pilot, post-Golgi transport modulator project, inhibition of yeast transport mutant growth (AID 636; in the data active = inhibition above about 31%). Particulars: absorbance 615 nm, about 18 h, stronger effect = higher value.
A short description of experiment [9]: growth suppression of yeast trafficking mutant, preliminary HTS, modulators of trafficking downstream of Golgi apparatus project, 1536-format plate, OD 615 nm (AID 637; in the data active = inhibition above about 30%). Particulars: yeast transport mutant growth, absorbance 615 nm, 18 h; stronger effect = higher value.
The mark [10] stands for this setting: H69AR cells + 2 uM doxorubicin, measured here: viability with 2 uM doxorubicin, stronger effect = lower value.
Setting [11] is: H69AR cells, compound alone cytotoxicity.

The inhibition is the change of the read-out against control, counted positive when it falls. Broadly, the viability is a read-out of living cells in per cent, often relative to untreated cells. For `O=C(NCc1ccccn1)c1ccccc1Cl`, the figures for the inhibition in [1], in [8] and in experiment [9] were 0% (inactive), -7.95% (inactive) and 0.63% (inactive), respectively. Besides, the viability in experiment [2] is 91.5%; in experiment [4], 91.5% (inactive); in experiment [5], 91.2% (inactive); in experiment [6], 98% (inactive); in experiment [7] (setting [10]) it was 81.5%; in experiment [7] (setting [11]) it was 98%. The Her2 level in experiment [3] was 76.5% (inactive). For the same compound, in experiment [7] (H69AR cells + 2 uM doxorubicin), the differential viability (reversal) is 16.5% (inactive).
Consider `CC(=NCc1cccnc1)c1c(O)n(Cc2ccccc2)c(=O)[nH]c1=O`, for which the results for the inhibition in [1], in [8] and in [9] were 1% (inactive), -0.27% (inactive) and 2.95% (inactive), respectively. The viability in experiment [2] is 91.5%; in [4] it was 91.5% (inactive); in experiment [5], 92.6% (inactive); in experiment [6] it was 93.5% (inactive); in experiment [7] (setting [10]), 98.3%; in experiment [7] (setting [11]), 93.5%. Besides, the Her2 level in experiment [3] is 90.5% (inactive). Besides, in experiment [7] (H69AR cells + 2 uM doxorubicin), the differential viability (reversal) was -4.79% (inactive).
On to `CN1[C@@H]2CC[C@H]1CC(OC(=O)C1C=Nc3ccccc31)C2` (stereo partly specified), for which the results for the inhibition in experiment [1], in [8] and in experiment [9] were 4% (inactive), 3.25% (inactive) and 0.5% (inactive), respectively. For the same compound, the viability in [4] is 86% (inactive); in experiment [5], 82.4% (inactive); in experiment [6], 83.3% (inactive); in experiment [7] (setting [10]), 97.7%; in experiment [7] (setting [11]), 83.3%. Besides, the differential viability (reversal) in experiment [7] (H69AR cells + 2 uM doxorubicin) is -14.3% (inactive).
For `Cc1ccc(S(=O)(=O)Cc2ccc(C(=O)N3CCC4(CC3)OCCO4)o2)cc1`, the inhibition is 0% (inactive) in experiment [1], 7.37% (inactive) in experiment [8] and -5.64% (inactive) in [9]. Further, the viability in experiment [2] was 75%; in experiment [4], 75% (inactive); in experiment [5] it was 103% (inactive); in [6], 90.6% (inactive); in experiment [7] (setting [10]) it was 93.7%; in experiment [7] (setting [11]), 90.6%. Besides, the Her2 level in experiment [3] is 104% (inactive). Further, the differential viability (reversal) in experiment [7] (H69AR cells + 2 uM doxorubicin) was -3.13% (inactive).
Regarding `CCOC(=O)C1=C(N)OC(C)=C(C(=O)OCCOC)C12C(=O)Nc1ccccc12` (stereo unspecified), the inhibition in [1] is 5% (inactive); in experiment [8] it was -4.52% (inactive); in [9] it was 1.64% (inactive). Besides, the viability in experiment [4] is 85% (inactive); in experiment [5] it was 92% (inactive); in experiment [6], 98.2% (inactive); in experiment [7] (setting [10]) it was 107%; in experiment [7] (setting [11]), 98.2%. Also, the differential viability (reversal) in experiment [7] (H69AR cells + 2 uM doxorubicin) was -9.01% (inactive).
Take `OCC12COC3c4ccccc4C(OC1)N32` (stereo unspecified): the inhibition was 0% (inactive) in [1], -5.47% (inactive) in experiment [8] and -5.81% (inactive) in [9]. Further, the viability in experiment [2] was 110%; in experiment [4], 110% (inactive); in [5] it was 94% (inactive); in [6], 97.3% (inactive); in experiment [7] (setting [10]), 92.7%; in [7] (setting [11]), 97.3%. Besides, in [3], the Her2 level was 118% (inactive). Further, the differential viability (reversal) in experiment [7] (H69AR cells + 2 uM doxorubicin) was 4.61% (inactive).
Take `COc1ccc(CCn2c(O)c(C=NCc3cccnc3)c(=O)[nH]c2=O)cc1OC`: the inhibition is 0% (inactive) in experiment [1], -4.67% (inactive) in [8] and 1.97% (inactive) in [9]. The viability in [4] is 63% (inactive); in experiment [5] it was 118% (inactive); in experiment [6], 95.4% (inactive); in experiment [7] (setting [10]) it was 94.3%; in experiment [7] (setting [11]), 95.4%. In addition, the differential viability (reversal) in experiment [7] (H69AR cells + 2 uM doxorubicin) was 1.12% (inactive).
In the case of `Cc1ccc(-c2nc(CS(=O)CC(=O)N3CCC4(CC3)OCCO4)c(C)o2)cc1` (stereo unspecified), the inhibition was 0% (inactive) in experiment [1], -4.42% (inactive) in experiment [8] and -0.79% (inactive) in experiment [9]. The viability in [2] is 92.5%; in experiment [4], 92.5% (inactive); in experiment [5], 96.4% (inactive); in [6], 85.1% (inactive); in experiment [7] (setting [10]) it was 95.7%; in experiment [7] (setting [11]), 85.1%. Moreover, in experiment [3], the Her2 level is 99% (inactive). Also, in experiment [7] (H69AR cells + 2 uM doxorubicin), the differential viability (reversal) is -10.6% (inactive).
Consider `COc1ccccc1OCCCn1cc(C(=O)c2ccco2)c2ccccc21`, for which the figures for the inhibition in [1], in experiment [8] and in experiment [9] were 0% (inactive), -4.73% (inactive) and -5.33% (inactive), respectively. For the same compound, the viability in experiment [2] is 106%; in experiment [4] it was 106% (inactive); in experiment [5] it was 74.9% (inactive); in [6] it was 77.5% (inactive); in experiment [7] (setting [10]), 82.7%; in experiment [7] (setting [11]), 77.5%. For the same compound, the Her2 level in [3] is 96% (inactive). Further, the differential viability (reversal) in experiment [7] (H69AR cells + 2 uM doxorubicin) is -5.27% (inactive).
As for `O=c1[nH]c(=O)n(-c2cccc3ccccc23)c(O)c1C=NCCCn1ccnc1`, the figures for the inhibition in experiment [1], in experiment [8] and in [9] were 0% (inactive), -5.21% (inactive) and 1.27% (inactive), respectively. For the same compound, the viability was 63% (inactive) in experiment [4]; 101% (inactive) in experiment [5]; 102% (inactive) in experiment [6]; 92% in experiment [7] (setting [10]); 102% in [7] (setting [11]). Besides, the differential viability (reversal) in [7] (H69AR cells + 2 uM doxorubicin) is 10% (inactive).
`CCC(=NCCCN1CCOCC1)c1c(O)n(Cc2ccccc2)c(=O)[nH]c1=O`: the inhibition in experiment [1] was 0% (inactive); in [8], -5.41% (inactive); in experiment [9], -5.56% (inactive). For the same compound, the viability in [2] was 108%; in experiment [4] it was 108% (inactive); in experiment [5] it was 84.3% (inactive); in [6], 89.2% (inactive); in [7] (setting [10]), 90.7%; in experiment [7] (setting [11]) it was 89.2%. Further, in experiment [3], the Her2 level was 107% (inactive). In experiment [7] (H69AR cells + 2 uM doxorubicin), the differential viability (reversal) was -1.53% (inactive).
`CC(C)=CCSc1nnc([C@@H](N)Cc2c[nH]c3ccccc23)o1`: the inhibition was 7% (inactive) in experiment [1], -0.27% (inactive) in [8] and -8.39% (inactive) in [9]. Also, the viability was 102% in [2]; 102% (inactive) in [4]; 75.4% (inactive) in experiment [5]; 94% (inactive) in experiment [6]; 91.2% in experiment [7] (setting [10]); 94% in experiment [7] (setting [11]). Further, the Her2 level in experiment [3] is 110% (inactive). In addition, the differential viability (reversal) in experiment [7] (H69AR cells + 2 uM doxorubicin) is 2.83% (inactive).
With `COc1ccccc1N(CC(=O)NC1CCCCC1)C(=O)c1cnn(C(C)C)c1`, the inhibition in experiment [1] is 7% (inactive); in [8] it was 1.08% (inactive); in experiment [9], -5.24% (inactive). Also, the viability in [2] is 96.5%; in [4] it was 96.5% (inactive); in [5], 103% (inactive); in experiment [6], 106% (inactive); in experiment [7] (setting [10]) it was 97.2%; in experiment [7] (setting [11]) it was 106%. In experiment [3], the Her2 level is 104% (inactive). Moreover, the differential viability (reversal) in experiment [7] (H69AR cells + 2 uM doxorubicin) is 8.82% (inactive).
Take `COc1ccccc1-n1c(O)c(C=NCc2ccc3c(c2)OCO3)c(=O)[nH]c1=O`: the inhibition is 7% (inactive) in [1], -2.43% (inactive) in experiment [8] and -0.48% (inactive) in experiment [9]. For the same compound, the viability was 93.5% in experiment [2]; 93.5% (inactive) in [4]; 81.3% (inactive) in [5]; 91.8% (inactive) in experiment [6]; 88.3% in experiment [7] (setting [10]); 91.8% in experiment [7] (setting [11]). The Her2 level in experiment [3] is 91.5% (inactive). The differential viability (reversal) in experiment [7] (H69AR cells + 2 uM doxorubicin) is 3.46% (inactive).
